Results reported in ChEMBL document CHEMBL3407481, “Pyridine C-region analogs of 2-(3-fluoro-4-methylsulfonylaminophenyl)propanamides as potent TRPV1 antagonists” (Eur J Med Chem, 2015).

Legend:
[1] = system: Mus musculus; assay: Inhibition in capsaicin-induced hypothermia in mouse at 0.1 mg/kg, po 15 min before capsaicin challenge measured 30 mins post capsaicin treatment; format: functional
[2] = system: Mus musculus; assay: Inhibition in capsaicin-induced hypothermia in mouse at 1 mg/kg, po 15 min before capsaicin challenge measured 30 mins post capsaicin treatment; format: functional
[3] = target: T1, Transient receptor potential cation channel subfamily V member 1 (Homo sapiens, UniProt Q8NER1); assay: Antagonist activity at human TRPV1 expressed in CHO cells assessed as inhibition of N-arachidonoyl dopamine-induced activity by FLIPR assay; format: cell-based
[4] = system: Mus musculus; assay: Analgesic activity in mouse assessed as inhibition of formalin-induced response at 0.3 mg/kg, po; format: functional
In short: (§1)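 Formalin test in mice after oral dosing. Values are tabulated as MPE and described as % inhibition of the nociceptive response.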

[5] = system: Mus musculus; assay: Inhibition in capsaicin-induced hypothermia in mouse at 0.3 mg/kg, po 15 min before capsaicin challenge measured 30 mins post capsaicin treatment; format: functional
[6] = target: T1, Transient receptor potential cation channel subfamily V member 1; assay: Antagonist activity at human TRPV1 expressed in CHO cells assessed as inhibition of heat at 45 degC-induced activity by FLIPR assay; format: cell-based
[7] = system: Mus musculus; assay: Analgesic activity in mouse assessed as inhibition of formalin-induced response at 1 mg/kg, po; format: functional; in short: as §1
[8] = system: Mus musculus; assay: Inhibition in capsaicin-induced hypothermia in mouse compound dosed orally before capsaicin challenge measured 30 mins post capsaicin treatment; format: functional, organism-based
[9] = system: Mus musculus; assay: Inhibition in capsaicin-induced hypothermia in mouse at 10 mg/kg, po 15 min before capsaicin challenge measured 30 mins post capsaicin treatment; format: functional
[10] = target: T1, Transient receptor potential cation channel subfamily V member 1; assay: Antagonist activity at human TRPV1 expressed in CHO cells assessed as inhibition of capsaicin-induced activity by FLIPR assay; format: cell-based
[11] = target: T1, Transient receptor potential cation channel subfamily V member 1; assay: Antagonist activity at human TRPV1 expressed in CHO cells assessed as inhibition of pH-induced activity by FLIPR assay; format: cell-based
[12] = system: Mus musculus; assay: Analgesic activity in mouse assessed as inhibition of formalin-induced response at 0.1 mg/kg, po; format: functional; in short: as §1

T1 sequence (Q8NER1 whole entry): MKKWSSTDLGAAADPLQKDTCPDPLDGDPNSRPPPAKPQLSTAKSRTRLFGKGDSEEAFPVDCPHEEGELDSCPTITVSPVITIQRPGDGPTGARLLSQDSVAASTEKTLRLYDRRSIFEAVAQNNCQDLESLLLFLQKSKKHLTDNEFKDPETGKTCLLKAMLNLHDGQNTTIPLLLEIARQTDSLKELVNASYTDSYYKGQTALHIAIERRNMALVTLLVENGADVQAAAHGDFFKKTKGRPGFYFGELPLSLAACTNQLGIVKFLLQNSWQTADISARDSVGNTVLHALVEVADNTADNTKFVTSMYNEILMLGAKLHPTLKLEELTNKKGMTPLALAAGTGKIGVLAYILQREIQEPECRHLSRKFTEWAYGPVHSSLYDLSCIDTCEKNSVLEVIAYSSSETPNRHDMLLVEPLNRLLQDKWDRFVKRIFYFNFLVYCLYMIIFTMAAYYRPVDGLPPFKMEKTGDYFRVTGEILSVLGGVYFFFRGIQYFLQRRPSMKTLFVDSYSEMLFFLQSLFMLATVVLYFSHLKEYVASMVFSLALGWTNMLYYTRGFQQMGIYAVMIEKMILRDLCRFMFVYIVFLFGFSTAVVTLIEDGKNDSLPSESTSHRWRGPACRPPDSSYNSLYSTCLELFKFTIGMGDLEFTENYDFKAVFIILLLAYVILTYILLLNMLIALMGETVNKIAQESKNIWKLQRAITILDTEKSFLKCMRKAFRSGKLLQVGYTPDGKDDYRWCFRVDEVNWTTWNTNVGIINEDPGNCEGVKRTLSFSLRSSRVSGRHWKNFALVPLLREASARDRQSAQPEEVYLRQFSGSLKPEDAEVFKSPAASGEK

Compound `CC(C(=O)NCc1ccc(C(F)(F)Cl)nc1OC1CCCC1)c1ccc(NS(C)(=O)=O)c(F)c1` (stereo not drawn) has an inhibition in vivo at 0.1 mg/kg [1] of 23%, an inhibition in vivo at 1 mg/kg [2] of 60% and a Ki [3] of 0.04 nM. It also gave an MPE [4] of 29%, an inhibition in vivo at 0.3 mg/kg [5] of 41% and an IC50 [6] of 19.3 nM. For the same compound, the MPE [7] was 15%, the inhibition [8] was “Dose-dependent effect” and the inhibition in vivo at 10 mg/kg [9] was 92%.
Compound `CC(C(=O)NCc1ccc(C(F)(F)Cl)nc1N1CCCCCC1)c1ccc(NS(C)(=O)=O)c(F)c1` (stereo not drawn) has a Ki ([10]; read-out: Ki) of 0.5 nM.
Compound `CC(C(=O)NCc1ccc(C(F)(F)Cl)nc1N1CCCCC1)c1ccc(NS(C)(=O)=O)c(F)c1` (stereo not drawn) has a Ki ([10]; read-out: Ki) of 1.3 nM.
In the case of `CC1CCN(c2nc(C3CC3)ccc2CNC(=O)C(C)c2ccc(NS(C)(=O)=O)c(F)c2)CC1` (stereo not drawn), the Ki ([10]; read-out: Ki) is reported as 0.9 nM.
Compound `CC1CCN(c2nc(C(F)(F)F)ccc2CNC(=O)C(C)c2ccc(NS(C)(=O)=O)c(F)c2)CC1` (stereo not drawn) has a Ki [3] of 0.02 nM and an IC50 [11] of 15.8 nM.
Compound `CC1CC(C)CN(c2nc(C(F)(F)Cl)ccc2CNC(=O)C(C)c2ccc(NS(C)(=O)=O)c(F)c2)C1` (mixture of isomers) has a Ki ([10]; read-out: Ki) of 1 nM.
For `CC(C(=O)NCc1ncc(C(F)(F)F)cc1N1CCCC1)c1ccc(NS(C)(=O)=O)c(F)c1` (stereo not drawn), the Ki ([10]; cho) was “Not Active”.
`CC(C(=O)NCc1ccc(C(F)(F)Cl)nc1SC1CCCCC1)c1ccc(NS(C)(=O)=O)c(F)c1` (stereo not drawn) gave a Ki ([10]; read-out: Ki) of 3 nM.
With `CC1CCN(c2nc(-c3ccc(F)cc3)ccc2CNC(=O)C(C)c2ccc(NS(C)(=O)=O)c(F)c2)CC1` (stereo not drawn) the Ki ([10]; read-out: Ki) was 59 nM.
`CCCCOc1nc(C(F)(F)Cl)ccc1CNC(=O)C(C)c1ccc(NS(C)(=O)=O)c(F)c1` (stereo not drawn) gave a Ki ([10]; read-out: Ki) of 0.3 nM, a Ki [3] of 0.02 nM and an MPE [4] of 73%. It also gave an MPE [12] of 56%, an IC50 [11] of 8.3 nM and an inhibition in vivo at 0.3 mg/kg [5] of 43%. The IC50 [6] was 7 nM.
With `CC(C(=O)NCc1ccc(C2CC2)nc1N1CCCCC1)c1ccc(NS(C)(=O)=O)c(F)c1` (stereo not drawn) the Ki ([10]; read-out: Ki) was 1.1 nM.
With `CCCCCCOc1nc(C(F)(F)F)cc(C)c1CNC(=O)C(C)c1ccc(NS(C)(=O)=O)c(F)c1` (stereo not drawn) the Ki ([10]; read-out: Ki) was 100 nM.
For `CC(C(=O)NCc1ncc(C(F)(F)F)cc1N1CCCCC1)c1ccc(NS(C)(=O)=O)c(F)c1` (stereo not drawn), the Ki ([10]; read-out: Ki) was 28.6 nM.
